Laboratory results: ChEMBL document CHEMBL4390658, “Rational design of allosteric modulators of the aromatase enzyme: An unprecedented therapeutic strategy to fight breast cancer” (Eur J Med Chem, 2019)

Columns and labels:
Aromatase [1] = molecular target: T1, Aromatase (Homo sapiens, UniProt P11511); test: Inhibition of recombinant human aromatase at 100 uM preincubated for 10 mins followed by substrate and beta-NADP+ addition and measured for 60 mins by fluorescence method; settings: 1 h
T1 sequence (P11511 whole entry): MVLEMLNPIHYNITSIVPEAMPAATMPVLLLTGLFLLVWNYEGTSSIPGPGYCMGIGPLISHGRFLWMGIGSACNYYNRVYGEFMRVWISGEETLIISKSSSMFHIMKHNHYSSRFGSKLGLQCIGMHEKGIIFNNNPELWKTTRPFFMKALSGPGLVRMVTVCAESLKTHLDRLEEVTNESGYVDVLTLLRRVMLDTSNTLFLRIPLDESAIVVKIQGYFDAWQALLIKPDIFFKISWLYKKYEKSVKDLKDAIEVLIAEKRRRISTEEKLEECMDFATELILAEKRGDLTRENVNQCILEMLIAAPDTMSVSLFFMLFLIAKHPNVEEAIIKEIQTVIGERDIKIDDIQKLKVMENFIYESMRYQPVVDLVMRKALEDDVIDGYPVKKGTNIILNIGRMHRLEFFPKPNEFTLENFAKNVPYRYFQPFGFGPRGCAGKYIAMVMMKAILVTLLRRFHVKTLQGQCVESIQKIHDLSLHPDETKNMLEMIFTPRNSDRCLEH
Summary of the method: (§1)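 Single-concentration screen of recombinant human aromatase with an NADPH-generating system, at 100 and 200 µM inhibitor, DMSO ≤0.25% (v/v) final. Mix preincubated 10 min at 37°C, then fluorogenic substrate plus β-NADP+ added. Fluorescence read at 488/527 nm over 60 min. % inhibition taken from the RFU ratio of control to test, in triplicate.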

Aromatase [2] = molecular target: T1, Aromatase; test: Inhibition of recombinant human aromatase preincubated for 10 mins followed by substrate and beta-NADP+ addition and measured for 60 mins by fluorescence method
Aromatase [3] = molecular target: T1, Aromatase; test: Inhibition of recombinant human aromatase at 200 uM preincubated for 10 mins followed by substrate and beta-NADP+ addition and measured for 60 mins by fluorescence method; settings: 1 h; summary of the method: as §1
MDA-MB-231 = test: Growth inhibition of human MDA-MB-231 cells incubated for 72 hrs by cell counting based method; format: functional; settings: MDA-MB-231, 72 h
Summary of the method: (§2)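 MCF-7 (ER+) and MDA-MB-231 (ER−) cells from ATCC, seeded at 50000 cells/well in triplicate. After 24 h, exposed for 72 h to graded concentrations, up to 200 µM. Cells trypsinized and counted electronically. Means of three independent experiments, each in triplicate, used for dose-response curves and GI50.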

Aromatase [4] = molecular target: T1, Aromatase; test: Mixed type inhibition of recombinant human aromatase assessed as substrate Vmax preincubated for 10 mins followed by different substrate concentration and beta-NADP+ addition and measured for 60 mins by fluorescence method based Cornish-Bowden direct linear analysis (reference value: 91.5 /ms); settings: 1 h
Aromatase [5] = molecular target: T1, Aromatase; test: Mixed type inhibition of recombinant human aromatase assessed as Vmax preincubated for 10 min followed by different substrate concentration and beta-NADP+ addition measured for 60 mins by fluorescence method based Michaelis-menten analysis (reference value: 93.3 +/- 1.3 /ms); settings: 1 h
MCF7 = test: Growth inhibition of human MCF7 cells incubated for 72 hrs by cell counting based method; format: functional; settings: MCF7, 72 h; summary of the method: as §2
Aromatase [6] = molecular target: T1, Aromatase; test: Inhibition of recombinant human aromatase at 1 uM preincubated for 10 mins followed by substrate and beta-NADP+ addition and measured for 60 mins by fluorescence method; settings: 1 h, read-out: INH

| inhibition at 100 µM (Aromatase [1]) | IC50 (Aromatase [2]) | inhibition at 200 µM (Aromatase [3]) | GI50 (MDA-MB-231) | Vmax (Aromatase [4]) | Vmax (Aromatase [5]) | GI50 (MCF7) | inhibition at 1 µM (Aromatase [6]) | Compound |
| --- | --- | --- | --- | --- | --- | --- | --- | --- |
| 79% | 5.1 µM | 88% | 58 µM | 15.1 U/ms | 19.3 U/ms | 21.3 µM |  | CC[C@H](Nc1cc(C)nc(Nc2cccc(O)c2)n1)c1nccs1 |
| 11% | 6.1 µM | 58% |  |  |  |  |  | CC/C(=C(\c1ccc(O)cc1)c1ccc(OCCNC)cc1)c1ccccc1 [ENDOXIFEN] |
| 4% |  | 3% |  |  |  |  |  | NC(CCC(=O)O)C(=O)NC(Cc1c[nH]c2ccccc12)C(=O)O (configuration not stated) |
| 2% |  | 6% |  |  |  |  |  | CC[C@H](CO)N(Cc1ccccn1)C(=O)c1ccc(=O)[nH]c1 |
| 3% |  | 3% |  |  |  |  |  | O=C(NCc1cc[nH]c(=O)c1)c1ccc(COCC(F)(F)F)cc1 |
| 2% |  | 12% |  |  |  |  |  | CCSC(C(O)C(O)C(O)C(O)CO)n1cnc2c(S)ncnc21 (configuration not stated) |
| 46% |  | 56% |  |  |  |  |  | O=C1c2c(O)cc(O)cc2O[C@H](c2ccc(O)c(O)c2)[C@H]1O [(+)-TAXIFOLIN] |
|  |  |  | > 10 µM |  |  | 4.1 µM | 91% | N#Cc1ccc(C(c2ccc(C#N)cc2)n2cncn2)cc1 [LETROZOLE] |
| 53% | 21.7 µM | 69% | > 200 µM | 78.7 U/ms | 85.2 U/ms | 66.4 µM |  | O=C(CCc1ccc(O)c(Cl)c1)NCc1csc(=O)[nH]1 |
| 5% |  | 8% |  |  |  |  |  | Cc1ccc(C(c2ccc(C)c(C)c2)C(O)C(O)C(O)C(O)CO)cc1C (configuration not stated) |
| 8% |  | 8% |  |  |  |  |  | Nc1nc(O)cc(NC(=S)Nc2ccc(C(=O)O)cc2)n1 |
| 27% |  | 41% |  |  |  |  |  | C[C@@H](NC(=O)c1ccc(=O)[nH]c1)c1ccc2[nH]c(=O)[nH]c2c1 |
| 83% | 11 µM | 92% | 6.8 µM | 16.2 U/ms | 21.5 U/ms | 17.9 µM |  | O=C1c2c(O)ccc(O)c2C(=O)c2c(NCCCO)ccc(NCCCO)c21 |
| 4% |  | 19% |  |  |  |  |  | COc1ccc([C@@H](O)CNC(=O)N[C@@H]2CCCCNC2=O)cc1 |
| 0% |  | 3% |  |  |  |  |  | O=c1cc(CO)oc([C@H](Nc2ccccn2)c2ccccc2O)c1O |
| 39% | 20.9 µM | 62% | > 200 µM | 50.7 U/ms | 64.6 U/ms | > 200 µM |  | N[C@@H]1CCN(Cc2cc(O)c3cc(F)ccc3n2)C[C@H]1O |
| 11% |  | 10% |  |  |  |  |  | OCC(O)C(O)C(O)C(c1ccc(Cl)cc1)c1ccc(Cl)cc1 (configuration not stated) |
| 86% | 95.3 µM | 97% | 16.2 µM | 60.6 U/ms | 79.3 U/ms | 22.1 µM |  | COC(=O)c1ccc(NCC2=CC(=O)c3ccccc3C2=O)cc1 |
| 10% |  | 13% |  |  |  |  |  | O=C(C=Cc1ccc(O)c(O)c1)NCC(=O)NC(Cc1ccccc1)C(=O)O (configuration not stated) |
| 0% |  | 0% |  |  |  |  |  | CC(C)(C)NCC(O)COc1cccc2c1C[C@H](O)[C@H](O)C2 (some centres not stated) [NADOLOL] |
